Source: ChEMBL document CHEMBL2086298, “Synthesis and biological evaluation of fatty acyl ester derivatives of (-)-2',3'-dideoxy-3'-thiacytidine” (J Med Chem, 2012)

Legend:
[1] = test system: Human immunodeficiency virus; assay: Antiviral activity against HIV infected in human CEM-SS cells; assay type: functional, organism-based; details: Human immunodeficiency virus 1, CEM-SS
[2] = test system: Human immunodeficiency virus 1; assay: Antiviral activity against HIV1 BaL assessed as inhibition of infection in HeLa P4/R5 cells expressing CD4 receptor and beta-gal incubated for 2 hrs followed by compound-wash out measured after 46 hrs by single round infection MAGI assay; assay type: functional, organism-based; details: Human immunodeficiency virus 1, BaL
How it was run: (§1)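 P4R5 MAGI cells (CD4 and coreceptor expressing) were seeded at 1.2 × 10⁴ cells/well about 18 h before infection. They were exposed for 2 h at 37 °C to cell-free HIV-1 with or without compound, then washed and cultured 46 h more. Infection was read by β-galactosidase reporter chemiluminescence as a percentage of untreated infection. EC₅₀ came from regression, with triplicate wells per concentration.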

HeLa = assay: Cytotoxicity against human HeLa P4/R5 cells incubated for 2 hrs followed by compound-wash out measured after 46 hrs by MTT assay
[3] = test system: Human immunodeficiency virus 1; assay: Antiviral activity against HIV1 3B assessed as inhibition of infection in HeLa P4/R5 cells expressing CD4 receptor and beta-gal incubated for 2 hrs followed by compound-wash out measured after 46 hrs by single round infection MAGI assay; assay type: functional, organism-based; details: Human immunodeficiency virus 1, 3B; how it was run: as §1
[4] = test system: Human immunodeficiency virus 1; assay: Ratio of lamivudine EC50 to compound EC50 for HIV1 by cell-based assay; assay type: functional
CCRF-CEM [5] = assay: Drug metabolism in human CCRF-CEM cells assessed as compound hydrolysis at 50 uM after 1 hr by HPLC analysis
[6] = test system: Human immunodeficiency virus 1; assay: Antiviral activity against NNTRI-resistant HIV1 A-17 clade B clinical isolate infected in PHA-stimulated human PBMC assessed as inhibition of viral replication incubated for 6 hrs followed by compound-wash out measured after 6 days by liquid scintillation counting; assay type: functional, organism-based; details: Human immunodeficiency virus 1, A-17 clade B
[7] = test system: Human immunodeficiency virus 1; assay: Antiviral activity against HIV1 94US3393IN clade B clinical isolate infected in PHA-stimulated human PBMC assessed as inhibition of viral replication incubated for 6 hrs followed by compound-wash out measured after 6 days by liquid scintillation counting; assay type: functional, organism-based; details: Human immunodeficiency virus 1, 94US3393IN clade B
[8] = Cytotoxicity against PHA-stimulated human PBMC incubated for 6 hrs followed by compound-wash out measured after 6 days; assay type: cell-based
How it was run: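 PHA-P-stimulated PBMCs pooled from at least two normal donors were exposed to compound dilutions for 6 h. Cells were then washed by medium replacement and centrifugation (~200g, 10 min) and cultured 6 days or until peak RT activity. Cytotoxicity was monitored by MTS on the same plates used for antiviral testing, alongside drug-plus-medium control wells without cells.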

CCRF-CEM [9] = assay: Drug metabolism in human CCRF-CEM cells assessed as compound hydrolysis at 50 uM after 1 hr by HPLC analysis; assay type: ADME, cell-based
How it was run: (§2)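 CCRF-CEM cells were grown in serum-free RPMI to ~70–80% confluency (1 × 10⁶ cells/mL), then given medium containing 50 μM compound at 37 °C for 1–72 h. Pellets were washed in ice-cold PBS and extracted with methanol/chloroform/isopropanol (4:3:1), then filtered. Parent ester and products were tracked by analytical HPLC at 265 nm using a water/acetonitrile (0.1% TFA) gradient.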

[10] = test system: Human immunodeficiency virus 1; assay: Antiviral activity against HIV1 98USMSC5016 clade C clinical isolate infected in PHA-stimulated human PBMC assessed as inhibition of viral replication incubated for 6 hrs followed by compound-wash out measured after 6 days by liquid scintillation counting; assay type: functional, organism-based; details: Human immunodeficiency virus 1, 98USMSC5016 clade C
[11] = test system: Human immunodeficiency virus 1; assay: Antiviral activity against NRTI-resistant HIV1 71361-1 clade B clinical isolate infected in PHA-stimulated human PBMC assessed as inhibition of viral replication incubated for 6 hrs followed by compound-wash out measured after 6 days by liquid scintillation counting; assay type: functional, organism-based; details: Human immunodeficiency virus 1, 71361-1 clade B
[12] = test system: Human immunodeficiency virus 1; assay: Antiviral activity against multidrug-resistant HIV1 4755-5 clade B clinical isolate infected in PHA-stimulated human PBMC assessed as inhibition of viral replication incubated for 6 hrs followed by compound-wash out measured after 6 days by liquid scintillation counting; assay type: functional, organism-based; details: Human immunodeficiency virus 1, 4755-5 clade B
CCRF-CEM [13] = assay: Cellular uptake in human CCRF-CEM cells at 50 uM after 1 hr by HPLC analysis; assay type: ADME, cell-based; how it was run: as §2
[14] = test system: Human immunodeficiency virus 1; assay: Antiviral activity against HIV1 by cell-based assay; assay type: functional, organism-based

Compound	EC50 [2]	EC50 (HeLa)	EC50 [3]	also measured
CCSCCCCCCCCCCCC(=O)O	–	–	–	EC50 [1]: 9.4 µM
CCCCCCCCCCCCCC(=O)Nc1ccn([C@@H]2CS[C@H](COC(=O)CCCCCCCCCCCCC)O2)c(=O)n1	135 µM	> 154 µM	> 154 µM	–
[N-]=[N+]=NCCCCCCCCCCCC(=O)Nc1ccn([C@@H]2CS[C@H](COC(=O)CCCCCCCCCCCN=[N+]=[N-])O2)c(=O)n1	72.6 µM	> 148 µM	148 µM	–
CCCCCCCCCCCCCC(=O)Nc1ccn([C@@H]2CS[C@H](CO)O2)c(=O)n1	0.7 µM	> 228 µM	10.9 µM	Ratio EC50 [4]: 115
[N-]=[N+]=NCCCCCCCCCCCC(=O)Nc1ccn([C@@H]2CS[C@H](CO)O2)c(=O)n1	3.8 µM	> 221 µM	29.4 µM	–
CCSCCCCCCCCCCCC(=O)Nc1ccn([C@@H]2CS[C@H](CO)O2)c(=O)n1	0.4 µM	> 212 µM	5.3 µM	–
CCCCCCCCCCCCCC(=O)OC[C@@H]1O[C@H](n2ccc(N)nc2=O)CS1	0.2 µM	> 228 µM	0.5 µM	Drug metabolism (CCRF-CEM [5]): Active; IC50 [6]: 0.0028 µM; IC90 [6]: 0.0311 µM; IC50 [7]: 0.0042 µM; IC90 [7]: 0.015 µM; CC50 [8]: > 6.83 µM; Drug metabolism (CCRF-CEM [9]): Active; IC50 [10]: 0.0019 µM; IC90 [10]: 0.0275 µM; IC50 [11]: 0.0433 µM; IC90 [11]: 0.253 µM; IC50 [12]: 5.09 µM; IC90 [12]: > 6.83 µM; Drug uptake (CCRF-CEM [13]): Active
[N-]=[N+]=NCCCCCCCCCCCC(=O)OC[C@@H]1O[C@H](n2ccc(N)nc2=O)CS1	0.7 µM	> 221 µM	0.9 µM	–
CCSCCCCCCCCCCCC(=O)OC[C@@H]1O[C@H](n2ccc(N)nc2=O)CS1	0.2 µM	> 212 µM	2.3 µM	–
Nc1ccn([C@@H]2CS[C@H](CO)O2)c(=O)n1 [LAMIVUDINE]	–	> 437 µM	–	CC50 [8]: > 13.1 µM; EC50 [14]: 80.3 µM
